High-throughput results deposited in PubChem BioAssay by The Scripps Research Institute Molecular Screening Center.
HTRA1 inhibitor: HTRA1 serine protease inhibitors, primary screen, biochemical, fluorescence polarization, HTS. Q92743. recombinant HTRA1, FP-rhodamine activity-based probe. inhibition, % at 5.96 µM. 340,000 tested, 0.5% active. AID 504803, 2011; in the data active = inhibition above about 36%;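 also: 0% = enzyme with DMSO and 100% = wells lacking enzyme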
Target sequence (Q92743 whole entry, looked up): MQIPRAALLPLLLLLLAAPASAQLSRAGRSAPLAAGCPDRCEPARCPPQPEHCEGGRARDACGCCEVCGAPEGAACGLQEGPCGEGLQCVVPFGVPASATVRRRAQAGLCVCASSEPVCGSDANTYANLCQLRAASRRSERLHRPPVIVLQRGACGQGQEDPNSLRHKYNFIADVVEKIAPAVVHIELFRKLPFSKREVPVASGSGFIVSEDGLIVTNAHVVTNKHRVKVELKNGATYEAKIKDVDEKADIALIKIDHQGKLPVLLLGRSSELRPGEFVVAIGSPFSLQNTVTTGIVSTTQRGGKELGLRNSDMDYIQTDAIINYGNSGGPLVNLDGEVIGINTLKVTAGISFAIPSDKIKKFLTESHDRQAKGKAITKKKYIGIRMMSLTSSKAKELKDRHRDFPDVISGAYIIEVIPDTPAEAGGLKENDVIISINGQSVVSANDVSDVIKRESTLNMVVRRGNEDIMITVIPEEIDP
TCR-CD3 inh: inhibitors of human TCR-CD3 interaction, primary screen, biochemical, fluorescence, TAMRA-labeled TCR probe; 360,000 tested, 0.37% active; T-cell receptor (TCR); inhibition, % at 9.4 µM; AID 651800, 2012; in the data active = inhibition above about 19%;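 also: recombinant mutant TCR 2C K166C tagged with TAMRA read by polarization; 0% = receptor in buffer alone and 100% = receptor with positive control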
SIAE inh: human SIAE inhibitors, primary screen, biochemical, fluorescence polarization, FP-Rh probe, 1536-well HTS. 370,000 tested, 0.69% active. SIAE FP-Rh probe binding. AID 1053197, 2014. inhibition, % at 9.66 µM. Sialate O-acetylesterase (Homo sapiens), Q9HAT2;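 active = inhibition above a cutoff: mean of compounds within the control limits plus 3 SD of those, cut at about 17% in these data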;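 also: 0% = plate median of compound wells and 100% = probe without SIAE protein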
PRMT1 inh: PRMT1 methyltransferase inhibitors, primary screen, biochemical, fluorescence polarization | Protein arginine N-methyltransferase 1 (Homo sapiens), Q99873 | recombinant PRMT1, activity-based probe fluorescence polarization | inhibition, % at 2.79 µM | 370,000 tested, 1.3% active | AID 652257, 2013;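 active = inhibition above about 21% made by adding two undisclosed values, limit read from the data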
rCAG binder: binders of r(CAG) RNA repeats, primary screen, biochemical, fluorescence; r(CAG) RNA repeat, TO-PRO-1 dye displacement fluorescence; inhibition, % at 3 µM; 370,000 tested, 1.3% active; AID 651821, 2012;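 active = inhibition above the plate cutoff, the mean of all test compounds on that plate plus 3 SD, cut at about 35% in these data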;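 also: 0% = DMSO alone and 100% = 100 µM mitoxantrone as full dye displacement; higher means more dye released from RNA so lower well fluorescence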
mABHD4 FP: ABHD4 inhibitors, primary screen, biochemical, fluorescence polarization, mouse. purified mABHD4, FP-Rh probe fluorescence polarization. 370,000 tested, 0.54% active. AID 720543, 2013. inhibition, % at 8.92 µM. (Lyso)-N-acylphosphatidylethanolamine lipase (Mus musculus), Q8VD66;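 active = inhibition exceeding the mean over every tested compound plus 3 SD, cut at about 30% in these data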;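 also: 0% = plate median of compound wells and 100% = S159A mutant with DMSO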
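Assay system: Wild-type mouse ABHD4 protein | Medium: HEPES pH 7.0 buffer, 150 mM NaCl, 0.01% Pluronic F-127 | Incubation: Enzyme–compound pre-incubation 45 min, then probe 60 min, both 25 °C | Technique: Fluorescence polarization with parallel and perpendicular emission, 525/598 nm | Evaluation: % inhibition of FP-Rh probe binding versus controls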
rCAG bind conf: small molecules binding CAG repeat RNA – biochemical, fluorescence, confirmation; r(CAG) RNA repeat, TO-PRO-1 dye displacement fluorescence; 4,300 tested, 70% active; inhibition, % at 3 µM; shares compounds with rCAG binder;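 active = inhibition above a per-plate cutoff, the mean inhibition of sample wells plus 3 SD, cut at about 35% in these data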;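 also: loss of TO-PRO-1 fluorescence as compound displaces dye from 1x1 AA loop RNA; 0% = DMSO only wells and 100% = 100 µM mitoxantrone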
DNA CAG counter: displacement of TO-PRO-1 from CAG DNA duplex, counter-screen for rCAG RNA repeat binder project, biochemical, fluorescence, TO-PRO-1 dye, d(CAG) DNA oligo; shares compounds with rCAG binder; d(CAG) DNA oligo TO-PRO-1 dye displacement; inhibition, % at 3 µM; 4,300 tested, 94% active;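 active = inhibition above its plate's cutoff, the mean test-well inhibition plus 3 SD, cut at about 4.8% in these data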;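 also: 0% = DNA dye mix with DMSO and 100% = 100 µM mitoxantrone; hits displace the dye from DNA and so lower well fluorescence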
PRMT1 inh conf: PRMT1 methyltransferase inhibitors, confirmation, biochemical, fluorescence polarization, triplicate; shares compounds with PRMT1 inh; AID 687036, 2013; recombinant His-PRMT1, activity-based probe fluorescence polarization; inhibition, % at 2.79 µM; 3,300 tested, 42% active;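 active = mean inhibition across replicates above the hit cutoff derived for the earlier primary screen, cut at about 22% in these data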
ABHD4 confirm: ABHD4 inhibitors, retest, confirmation, biochemical, fluorescence polarization, mouse; shares compounds with mABHD4 FP; purified mABHD4, FP-Rh probe fluorescence polarization; inhibition, % at 8.92 µM; 1,800 tested, 55% active; AID 720658, 2013;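 active = mean inhibition across replicates above the hit cutoff set in the primary screen, cut at about 30% in these data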;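 also: 0% = wild-type ABHD4 with DMSO and 100% = catalytically dead S159A mutant with DMSO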
An asterisk follows results filed as active; x = no result shown. The list is not random: actives were taken first. Their share in the collection is about 3.5%.

SMILES | HTRA1 inhibitor | TCR-CD3 inh | SIAE inh | PRMT1 inh | rCAG binder | mABHD4 FP | rCAG bind conf | DNA CAG counter | ABHD4 confirm | others
Oc1cc2c(cc1O)C(c1ccccc1)CNCC2 (stereo unspecified) | 7 | -6 | 0 | 9 | 3 | 4 | x | x | x
O=C(O)c1ccc(N/N=C/c2cn(Cc3ccc(F)cc3)c3ccccc23)cc1 | -2 | 6 | 10 | 18 | 81* | 50* | 75* | 35* | 55*
CCn1c(SCC(=O)NCc2ccco2)nnc1C1CCCC1 | 1 | 0 | -2 | 0 | 1 | 1 | x | x | x
CC(=O)Nc1ccc(S(=O)(=O)Nc2nc3ccccc3nc2Nc2ccc(C(=O)O)c(O)c2)cc1 | 34 | 19 | -24 | 16 | 47* | 43* | 45* | 13* | 43*
Cc1ccccc1CS(=O)(=O)Cc1ccc(C(=O)Nc2ccc(F)cc2F)o1 | x | x | 4 | 11 | 3 | -3 | x | x | x
Cc1cc(/C=C2/C(=O)N(C)C(=S)N2C)c(C)n1C1CC1 | 13 | -8 | 2 | 8 | 8 | 7 | x | x | x
O=C(O)c1cccc(NN=C2c3ccccc3-c3ccccc32)c1 | -8 | 3 | -8 | 12 | 87* | 56* | 81* | 47* | 49*
O=C1/C(=C/c2ccco2)SC(=S)N1CC1CCCO1 (stereo unspecified) | x | -11 | 9 | 35* | 46* | 32* | 16 | 8.6* | 5 | PRMT1 inh conf=6
CN(C)c1ccc2cc(S(=O)(=O)O)cc(O)c2c1 | 36 | -3 | 2 | 102* | 59* | 78* | 33 | 10* | 54* | PRMT1 inh conf=33*
COC(=O)[C@]12C[C@H](CC(=O)NCc3ccc(OC)c(OC)c3)C(=O)N(Cc3ccccc3)C1=C[C@H](COCc1ccccc1)O[C@@H]2C | x | x | 1 | -1 | 12 | -2 | x | x | x
CC(=O)c1cc(-c2cc(C(=O)O)cc([N+](=O)[O-])c2)c(=O)n2c1CCC2 | x | x | -1 | 4 | 5 | 9 | x | x | x
Cc1ccc(/C=C2\SC(=S)N(CC3CCCO3)C2=O)o1 (stereo unspecified) | 8 | -7 | 5 | 23* | 46* | 30* | 40* | 15* | -16
Cc1cccc(-c2cccc3c4c([nH]c23)[C@@H]2C[C@H](N(C)C(=O)c3ccccc3C)[C@H]([C@H](C)O)C(=O)N2CC4)c1 | x | x | -5 | 1 | 8 | 3 | x | x | x
CC(C)C1Nc2ccc(C(=O)O)cc2C2C=CCC21 (stereo unspecified) | 24 | 0 | 3 | 17 | 56* | 45* | 29 | 7.3* | 38*
CC1(C)CC(=O)C2=C(C1)OC(N)=C(C#N)C21CCN(Cc2ccccc2)CC1 | 0 | 0 | -5 | 18 | -9 | -3 | x | x | x
CCCCCCCCNS(=O)(=O)CC1NCc2cc(F)ccc21 (stereo unspecified) | x | x | 0 | -3 | 6 | -18 | x | x | x
NNC(=S)Nc1cccc(-c2n[nH]c(=S)o2)c1 | 8 | -1 | 0 | 34* | 51* | 35* | 18 | 6.8* | 22 | PRMT1 inh conf=8
CCOC(=O)c1ccc2c(c1)N(C)C(=O)c1ccccc1S2 | -7 | x | x | x | x | x | x | x | x
Cc1cccc(NC(=O)Nc2nc3ncccn3c2-c2ccc(F)cc2)c1 | x | x | 1 | 2 | 4 | 6 | x | x | x
O=S(=O)(Nc1nc(-c2ccco2)c(-c2ccco2)s1)c1ccc(F)cc1F | 5 | 11 | -1 | 45* | 62* | 47* | 53* | 20* | 12 | PRMT1 inh conf=20
COc1cc(/C=N/NC(=O)C(Cc2c[nH]c3ccccc23)NC(=O)OCc2ccccc2)cc([N+](=O)[O-])c1O (stereo unspecified) | 30 | 0 | 64* | 18 | 83* | 45* | 81* | 47* | 92*
Cc1c([N+](=O)[O-])c(C(=O)N2CCCC2)nn1C | 3 | 2 | 2 | -2 | 1 | -11 | x | x | x
O=S(=O)(Nc1cccc2c1ccc1cccn12)c1cccs1 | 14 | 1 | 10 | 16 | 38* | 34* | 32 | 13* | 8
O=C(Nc1ccc(Cl)cc1)O[C@@H]1CC[C@@]23CCCN2C(=O)CCC[C@H]3C1 | x | x | -2 | 0 | x | -5 | x | x | x
Cc1nn(-c2ccccc2)c2sc(C(=O)NC3CCCC3)cc12 | x | x | -3 | 0 | 4 | -35 | x | x | x
SMILES | HTRA1 inhibitor | TCR-CD3 inh | SIAE inh | PRMT1 inh | rCAG binder | mABHD4 FP | rCAG bind conf | DNA CAG counter | ABHD4 confirm | others
COc1ccc(Br)cc1/C=C(\C(=O)O)c1ccc(S(=O)(=O)N2CCCC2)s1 | -10 | -6 | -4 | 7 | 52* | 30* | 47* | 14* | 13
CC(=O)Nc1ccc(S(=O)(=O)Nc2nc3ccccc3nc2Nc2ccc(N)cc2)cc1 | 15 | -2 | 1 | 23* | 42* | 40* | 32 | 11* | 23
COC(=O)[C@]12C[C@H](CC(=O)N3CCN(C(=O)c4ccco4)CC3)C(=O)N(Cc3cccc4ccccc34)C1=C[C@H](C(C)C)O[C@@H]2C1CC1 | x | x | 6 | -2 | 8 | -7 | x | x | x
COc1cccc(/C=N/Nc2snc(SC)c2C#N)c1O | 6 | 5 | -24 | 0 | 75* | 33* | 48* | 19* | 23
Oc1ccc(/C=C/c2cc(O)cc(O)c2)cc1 | 9 | 2 | -1 | 2 | 3 | 9 | x | x | x
COc1ccc(C2C(C(=O)Nc3ccc(Cl)c(Cl)c3)CCC(=O)N2c2ccc(OC)cc2)cc1 (stereo unspecified) | x | x | 8 | 0 | 7 | 2 | x | x | x
